For 35 molecules, ED25, Activity and EC50 results are on record in ChEMBL document CHEMBL1135907, “Novel 5-substituted 2,4-thiazolidinedione and 2,4-oxazolidinedione derivatives as insulin sensitizers with antidiabetic activities” (J Med Chem, 2002).

The species entered for test [1] is Mus musculus. Nature of the test: Effective dose for 25% reduction in plasma lipid-lowering activity in KKAy mice. Type of test: functional. A digest of the protocol: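 Male/female not stated; KKAy mice, 9–13 weeks old, fed powdered CE-2 chow 3 d, grouped (five per group) by blood glucose. Compounds given as dietary admixture at three levels (0.01, 0.005 or 0.001% in diet) for 4 d. Orbital-vein plasma triglyceride measured enzymatically as % reduction vs control; dose (mg/kg/d) from food intake and body weight; ED25 by linear regression.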

Test [2] is described as follows: Plasma glucose-lowering activity at a dosage of 0.001% in the diet in KKAy mice. It is filed as functional, Mus musculus. In short, it runs like this:
(§1)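 KKAy mice (9–13 weeks old), five per group, grouped by blood glucose after 3 d on powdered CE-2 chow. Dietary admixture at 0.001, 0.005 or 0.01% for 4 d, food and water ad libitum. Orbital-vein plasma glucose measured enzymatically and expressed as maximum percent reduction versus control; Dunnett's test.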

A short description of test [3]: Plasma glucose-lowering activity at a dosage of 0.005% in the diet in KKA(y) mice. Type of test: functional, Mus musculus. In short, it runs like this: as §1
The species entered for test [4] is Mus musculus. The experiment in a line: Effective dose for 25% reduction in plasma glucose-lowering activity of KKAy mice. Type of test: functional. In short, it runs like this: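 KKAy mice (9–13 weeks old), five per group, allocated by blood glucose after 3 d on powdered CE-2 chow. Compounds given as dietary admix at three levels chosen from first screening, 4 d ad libitum. Orbital-vein plasma glucose assayed enzymatically. Dose in mg/kg/d computed from food intake and body weight; ED25 derived by linear regression.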

The nature of test [5]: Plasma lipid-lowering activity at a dosage of 0.005% in the diet in KKA(y) mice. It is filed as functional, Mus musculus. A digest of the protocol:
(§2)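 KKAy mice (9–13 weeks old), five per group, on powdered CE-2 diet containing compound at 0.001, 0.005 or 0.01% for 4 d. Plasma triglyceride from orbital-vein blood measured enzymatically and reported as maximum percent reduction from control; Dunnett's test; less than 10% reduction flagged.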

A short description of test [6]: Plasma lipid-lowering activity at a dosage of 0.001% in the diet in KKAy mice. Type of test: functional, Mus musculus. A digest of the protocol: as §2
The target in a further test is T1, RXR alpha/PPAR gamma (Homo sapiens, UniProt P19793+P37231).
T1 sequence (P37231 whole entry): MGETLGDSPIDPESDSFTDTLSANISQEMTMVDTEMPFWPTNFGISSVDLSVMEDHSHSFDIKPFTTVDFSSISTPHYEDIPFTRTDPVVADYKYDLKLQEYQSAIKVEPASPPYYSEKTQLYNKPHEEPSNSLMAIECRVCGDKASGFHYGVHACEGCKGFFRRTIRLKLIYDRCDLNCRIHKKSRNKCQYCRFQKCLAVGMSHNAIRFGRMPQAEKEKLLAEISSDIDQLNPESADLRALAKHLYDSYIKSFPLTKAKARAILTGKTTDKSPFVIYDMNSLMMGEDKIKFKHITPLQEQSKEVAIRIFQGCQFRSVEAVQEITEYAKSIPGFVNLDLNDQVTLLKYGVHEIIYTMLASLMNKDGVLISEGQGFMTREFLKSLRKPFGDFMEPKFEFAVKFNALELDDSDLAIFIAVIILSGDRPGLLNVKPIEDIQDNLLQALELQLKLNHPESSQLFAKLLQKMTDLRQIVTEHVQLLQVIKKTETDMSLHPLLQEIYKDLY
T1 sequence (P19793 whole entry): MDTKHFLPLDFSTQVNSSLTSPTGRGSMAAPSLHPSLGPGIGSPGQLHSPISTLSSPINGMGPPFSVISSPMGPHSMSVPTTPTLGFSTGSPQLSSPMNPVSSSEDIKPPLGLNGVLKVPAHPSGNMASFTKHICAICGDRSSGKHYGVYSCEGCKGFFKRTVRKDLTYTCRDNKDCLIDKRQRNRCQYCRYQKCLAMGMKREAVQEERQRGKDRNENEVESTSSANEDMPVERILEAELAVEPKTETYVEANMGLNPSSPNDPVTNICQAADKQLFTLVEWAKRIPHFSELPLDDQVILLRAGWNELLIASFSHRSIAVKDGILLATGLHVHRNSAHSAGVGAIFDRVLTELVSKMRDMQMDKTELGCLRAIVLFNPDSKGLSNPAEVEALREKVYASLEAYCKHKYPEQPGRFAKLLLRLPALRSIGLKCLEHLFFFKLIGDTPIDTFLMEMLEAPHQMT
Nature of the test: Transcriptional activation in COS cells expressing PPAR gamma and RXR alpha.

The species named for a further test is Rattus norvegicus. Nature of the test: Effective dose for 25% reduction in plasma glucose-lowering activity in Wistar fatty rats. Type of test: functional. In short, it runs like this: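 Wistar fatty rats (10–15 weeks old), five per group, allocated by plasma glucose and triglyceride. Oral dosing by stomach tube once daily for 6 d at three doses, suspended in 0.5% methyl cellulose; CE-2 pellets and water ad libitum. Tail-vein plasma glucose measured; ED25 taken from the three-dose response by linear regression.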

A short description of test [7]: Plasma lipid-lowering activity at a dosage of 0.01% in the diet in KKAy mice. It is filed as functional, Mus musculus. In short, it runs like this: as §2
[8] abbreviates: Rattus norvegicus, Plasma, read-out: ED25.

In the test filed under Mus musculus [1], `CC1(COc2ccc(CC3SC(=O)NC3=O)cc2)CCCCC1` (configuration not stated) [CIGLITAZONE] returned an ED25 of 25 mg/kg/day.
Regarding `Cc1oc(-c2ccccc2)nc1COc1ccc(CCC2OC(=O)NC2=O)cc1` (configuration not stated), the Activity in test [2] came to 28; in test [3], 63; in [5], 60; in test [6], 13. For the same molecule, the ED25 in the test filed under Mus musculus [4] was 1.31 mg/kg/day.
For `Cc1oc(-c2ccccc2)nc1CCOc1ccc(CCC2SC(=O)NC2=O)cc1` (configuration not stated), the Activity in [3] turned out to be 14; in test [5] it was 32.
`Cc1oc(-c2ccccc2)nc1COc1ccc(CCCCCC2SC(=O)NC2=O)cc1` (configuration not stated): the Activity is listed as 19 in test [3] and less than 10 in test [5].
As for `Cc1oc(-c2ccco2)nc1COc1ccc(CCCC2OC(=O)NC2=O)cc1` (configuration not stated), the results for the Activity in [2], in [3] and in test [5] were 38, 61 and 58, respectively.
Take `Cc1oc(-c2ccccc2)nc1COc1ccc(CCCCCC2OC(=O)NC2=O)cc1` (configuration not stated): the Activity in test [3] was 45; in [5], 59.
Consider `Cc1oc(-c2ccccc2)nc1CCC(=O)c1ccc(CCCC2OC(=O)NC2=O)cc1` (configuration not stated), for which the Activity is listed as 32 in test [3] and 17 in test [5].
With `Cc1oc(-c2ccccc2)nc1CCOc1ccc(/C=C/C=C2\SC(=O)NC2=O)cc1`, the Activity in test [3] and in test [5] was 13 each time.
With `Cc1oc(-c2cccc3ccccc23)nc1COc1ccc(CCCC2OC(=O)NC2=O)cc1` (configuration not stated), the Activity in test [3] is 23.
As to `Cc1sc(-c2ccccc2)nc1COc1ccc(CCCC2OC(=O)NC2=O)cc1` (configuration not stated), the Activity in test [2] was 15; in test [3], 43; in test [5], 58; in test [6] it was 17. This molecule returned an EC50 on RXR alpha/PPAR gamma of 0.813 µM. Further, in the test filed under Rattus norvegicus (setting [8]), the ED25 amounted to 0.5 mg/kg/day.
Consider `COc1cc(CCCC2SC(=O)NC2=O)ccc1OCc1nc(-c2ccccc2)oc1C` (configuration not stated), for which the Activity in test [2] came out at 12; in test [3] it was 54; in test [5], 58; in test [6] it was 24. The ED25 in the test filed under Mus musculus [4] was 3.17 mg/kg/day.
Consider `Cc1oc(-c2cc3ccccc3s2)nc1COc1ccc(CCCC2OC(=O)NC2=O)cc1` (configuration not stated), for which the Activity was 25 in test [2], 48 in [3], 62 in test [5] and 24 in test [6].
Regarding `Cc1oc(-c2ccccc2)nc1CCCOc1ccc(CC2OC(=O)NC2=O)cc1` (configuration not stated), the values for the Activity in [3] and in test [5] were 30 and 25, respectively.
As for `Cc1oc(-c2ccccc2)nc1COc1ccc(CCCC2SC(=O)NC2=O)cc1` (configuration not stated), the Activity was less than 10 in test [2], 48 in test [3], 37 in test [5] and less than 10 in [6].
For `Cc1oc(-c2ccccc2)nc1COc1ccc(CCCC2OC(=O)NC2=O)cn1` (configuration not stated), the Activity in [2] stood at 53; in test [3] it was 54; in [5] it was 82; in [6], 69. Also, the midpoint of the response on RXR alpha/PPAR gamma, the EC50, lay at 0.0165 µM. The ED25 in the test filed under Rattus norvegicus (setting [8]) was determined as 0.048 mg/kg/day.
Take `Cc1oc(-c2cc3ccccc3o2)nc1COc1ccc(CCCC2OC(=O)NC2=O)cc1` (configuration not stated): the Activity in test [2] was 27; in test [3], 47; in [5] it was 71; in test [6], 12.
`Cc1oc(-c2ccccc2)nc1CCOc1ccc(CCC2OC(=O)NC2=O)cc1` (configuration not stated): the Activity in test [2] was found to be 18; in [3] it was 56; in [5], 53; in [6] it was 15. Also, the ED25 in the test listed under Mus musculus [4] worked out at 4.83 mg/kg/day.
For `Cc1oc(-c2ccccc2)nc1COc1cccc(CCCC2OC(=O)NC2=O)c1` (configuration not stated), the Activity is 47 in test [7] and 32 in test [3].
Turning to `Cc1oc(-c2ccccc2)nc1COc1ccc(/C=C/C=C2/OC(=O)NC2=O)cc1`, the Activity is recorded as 23 in [3] and 29 in test [5].
The matching figures for `Cc1oc(-c2ccccc2)nc1CCOc1ccc(CCCCCC2OC(=O)NC2=O)cc1` (configuration not stated): 23 and 17.
For `Cc1oc(-c2ccccc2)nc1COc1ccccc1CCCC1OC(=O)NC1=O` (configuration not stated), the Activity came to 33 in [7] and 11 in test [3].
On to `COc1cc(CCCC2OC(=O)NC2=O)ccc1OCc1nc(-c2ccco2)oc1C` (stereo in doubt; (+)-64), for which the Activity in [2] amounted to 45; in test [6] it was 32. The molecule also registered an EC50 at RXR alpha/PPAR gamma of 0.00887 µM. In the test listed under Rattus norvegicus, this molecule had an ED25 of 0.05 mg/kg/day.
`Cc1oc(-c2ccccc2)nc1CCOc1ccc(CCCCC2OC(=O)NC2=O)cc1` (configuration not stated): the Activity in test [3] and in test [5] was 27 in each case.
Turning to `Cc1oc(-c2ccccc2)nc1COc1ccc(CCCCC2SC(=O)NC2=O)cc1` (configuration not stated), the Activity came to 22 in [3] and 21 in test [5].
As to `Cc1oc(-c2ccccc2)nc1CCCc1ccc(CCCC2OC(=O)NC2=O)cc1` (configuration not stated), the Activity turned out to be 22 in test [3] and 19 in test [5].
`COc1cc(CCCC2OC(=O)NC2=O)ccc1OCc1nc(-c2ccco2)oc1C` (single isomer, unassigned; (-)): the Activity in test [3] and in test [6] was less than 10 in each case. Moreover, the EC50 at RXR alpha/PPAR gamma is 0.0354 µM. In the test listed under Rattus norvegicus, the ED25 stood at 0.362 mg/kg/day.
For `Cc1oc(-c2ccccc2)nc1CCC(O)c1ccc(CCCC2OC(=O)NC2=O)cc1` (configuration not stated), the Activity in test [3] is listed as 23; in [5], 22.
The matching figures for `Cc1oc(-c2ccccc2)nc1COc1ccc(CCC2SC(=O)NC2=O)cc1` (configuration not stated): 24 and 15.
Take `Cc1oc(-c2ccccc2)nc1COc1ccc(CCCC2OC(=O)NC2=O)cc1` (configuration not stated): the Activity in test [2] worked out at 53; in test [3], 61; in [5] it was 83; in test [6] it was 55. The molecule also returned an EC50 at RXR alpha/PPAR gamma of 0.119 µM. Moreover, the figures for the ED25 in the test filed under Mus musculus [4] and in the test filed under Rattus norvegicus (setting [8]) were 0.402 mg/kg/day and 0.078 mg/kg/day, respectively.
For `O=C1NC(=O)C(CCCc2ccc(OCc3coc(-c4ccccc4)n3)cc2)O1` (configuration not stated), in test [3], the Activity was 44.
As to `Cc1oc(-c2ccccc2)nc1COc1ccc(CCCCC2OC(=O)NC2=O)cc1` (configuration not stated), the Activity amounted to 43 in test [3] and 51 in test [5].
As to `COc1cc(CCCC2OC(=O)NC2=O)ccc1OCc1nc(-c2ccco2)oc1C` (stereo in doubt; 64), the Activity in test [2] is 39; in test [3], 58; in test [5], 74; in test [6], less than 10. This molecule also gave an EC50 on RXR alpha/PPAR gamma of 0.0241 µM. In the test filed under Rattus norvegicus, the ED25 was determined as 0.069 mg/kg/day.
As for `Cc1oc(-c2ccc3ccccc3c2)nc1COc1ccc(CCCC2OC(=O)NC2=O)cc1` (configuration not stated), the Activity in [2] amounted to 45; in [3], 55; in test [5], 72; in test [6], 40. Further, the midpoint of the response at RXR alpha/PPAR gamma, the EC50, lay at 0.0293 µM. For the same molecule, in the test filed under Rattus norvegicus (setting [8]), the ED25 worked out at 0.178 mg/kg/day.
Consider `Cc1oc(-c2ccccc2)nc1CCOc1ccc(CCCC2OC(=O)NC2=O)cc1` (configuration not stated), for which the Activity was 11 in test [2], 49 in test [3], 41 in test [5] and 26 in test [6]. In the test listed under Mus musculus [4], this molecule came in with an ED25 of 2.91 mg/kg/day.
As for `COc1cc(CCCC2OC(=O)NC2=O)ccc1OCc1nc(-c2ccccc2)oc1C` (configuration not stated), the Activity in test [2] was 48; in test [3] it was 61; in test [5], 75.

The term EC50 denotes the concentration at which the effect is half-maximal. A high value points to a less potent agent.
